The text below walks through data of ChEMBL document CHEMBL1133750, “X-Ray structure of cytotoxic trans-[PtCl(2)(dimethylamine)(isopropylamine)]: interstrand cross-link efficiency, DNA sequence specificity, and inhibition of the B-Z transition” (J Med Chem, 2000).

Assay [1] in a line: Ratio of the amount of platinum bound per nucleotide to ri (0.15). Put shortly:
(§1)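 Linear pBR322 DNA (20 μg/mL) in 10 mM NaClO₄ incubated at 37 °C with Pt compound at input Pt/nucleotide ratio ri of 0.01–0.20; 24 h for the rb/ri series, aliquots at various times for kinetics. Unbound drug removed by ethanol/0.3 M sodium acetate (pH 4.8) precipitation of DNA; Pt bound per nucleotide (rb) measured by TXRF; rb/ri given as percent; mean ± SD.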

A short description of assay [2]: Ratio of the amount of platinum bound per nucleotide to ri (0.20). The procedure, abridged:
as §1

The nature of assay [3]: Ratio of the amount of platinum bound per nucleotide to ri (0.01). The procedure, abridged:
as §1

Assay [4] can be described thus: Ratio of the amount of platinum bound per nucleotide to ri (0.10). The procedure, abridged:
as §1

Assay [5] in a line: Ratio of the amount of platinum bound per nucleotide to ri (0.05). Put shortly: as §1

In the case of CISPLATIN, the Ratio in assay [1] was determined as 80%; in assay [2] it was 75%; in assay [3] it was 97%; in assay [4], 90%; in assay [5] it was 95%.

For “Trans-[PtCl2(dimethylamine)isopropylamine)] (tdmaipa)”, the Ratio is 70% in assay [1]; 68% in assay [2]; 85% in assay [3]; 76% in assay [4]; 82% in assay [5].
